Sampled rows, rich in hits. Any-hit rate of the full collection: about 2.1%.
Arbovirus anti: arbovirus infection inhibition | inhibition, % at 10 µM | arbovirus infection cell-based antiviral screen | 200,000 compounds, 0.37% hits; in the data active = inhibition above about 30%
Autophagy HCS: autophagy modulation, high-content screen; MEF GFP-LC3 puncta imaging; test concentration mostly 10 µM; calls only at 10 µM (by protocol); 190,000 compounds, 0.98% hits;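 active = percentage of spot-positive cells more than 3 SD above its plate mean, without a fluorescence outlier flag or 80% toxicity; inconclusive = no clear call, values can overlap the other calls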;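 also: spot-positive cell cutoff set from DMSO-treated cells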
RBBP9 inh: blocks human serine hydrolase RBBP9. inhibition, % at 7.94 µM. AID 1515. recombinant RBBP9, FP-Rh probe fluorescence polarization. 220,000 compounds, 0.2% hits;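 active = inhibition above the campaign mean of all tested compounds plus 3 SD, cut at about 14% in these data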;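 also: plate controls were DMSO wells with RBBP9 for no effect and wells lacking RBBP9 protein for full effect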
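Measured by – fluorescence polarization · Test system – RBBP9 protein · Input – 2.5 µM RBBP9 dispensing solution, before mixing · Measure – percent inhibition from mP, scaled between DMSO and no-protein wells · Benchmarks – DMSO-treated enzyme wells and wells lacking RBBP9 · Times – preincubation 30 min plus labeling 45 min at 25 °C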
Ins promoter up: MIN6 insulin promoter up-regulation; z-score at 5 µM; MIN6 insulin promoter-GFP reporter, high-content imaging; active compounds read high; AID 1625; 190,000 compounds, 0.3% hits;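 active = z-score above 3 at 5 µM with at least 500 cells counted in the well; inconclusive = wells under 500 cells, flagged as cytotoxic or low count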
PKD1 inh: blocks activity of human protein kinase D1. Q15139. PKD1 kinase fluorescence polarization assay. inhibition, % (no concentration beside the values). 200,000 compounds, 0.056% hits. AID 797; in the data active = inhibition above about 50%
Insulin prom inh: TRM-6 insulin promoter activity inhibition | TRM-6 cells, insulin promoter-eGFP reporter, imaging; reporter expression induced with tamoxifen | inhibition, % at 2 µM | 130,000 compounds, 0.9% hits | AID 1273;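 active = inhibition above the mean plus 3 SD, with well images judged a real hit on visual review, cut at about 60% in these data, passing the limit was not always enough; inconclusive = inhibition over the cutoff but images rejected on review; inactive = inhibition not above the cutoff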
Active calls of the source: *; i = inactive; ? = inconclusive; · = not tested or not shown; + = active, no number.

SMILES	Arbovirus anti	Autophagy HCS	RBBP9 inh	Ins promoter up	PKD1 inh	Insulin prom inh
CCCC(=O)N1CCN(c2ccc(NC(=O)c3ccc([N+](=O)[O-])o3)cc2Cl)CC1	-31.6	+	4.3	0.26	9.1	·
O=C1NC2(CCCc3ccccc32)C(=O)N1Cc1nnc(-c2ccccc2Br)o1 (stereo not given)	-1.2	i	0.4	-1.27	14.7	-13.9
CN(C)c1ccnc(SCc2ccccc2Cl)c1C#N	-3.9	i	-10.6	-0.38	-10.8	72.7*
N/C(COc1cccc(Cl)c1)=N\NS(=O)(=O)c1ccccc1	3.6	i	-9.2	-0.18	-13.6	-33.3
COc1ccc2ccccc2c1/C=N/NC(=S)Nc1cc(S(=O)(=O)N2CCOCC2)ccc1N1CCOCC1	-12.7	i	-1.1	-0.38	0.2	-6.5
Cc1ccc(S(=O)(=O)/N=C(/Nc2nc(C)cc(C)n2)N2CCOCC2)cc1	4.7	i	13.9	·	-1.6	-25.0
Cc1nc2ccccc2n1CC(=O)OCC(=O)NC1CC1	1.3	+	0.7	-0.55	-1.1	·
COc1ccc(CSCC(=O)N/N=C/c2ccccc2O)cc1	-25.1	+	-7.1	0.19	0.5	75.0*
Cc1cc2ccccc2n1CCNCc1c(C(=O)N2CCOCC2)nc2ccccn12	·	·	-1.2	1.33	·	·
Nc1ccc(N2CCN(c3ccc(F)cc3)CC2)cc1	-20.4	i	-3.0	-0.31	8.4	-47.1
CCN(Cc1cc2ccccc2[nH]c1=O)C(=O)C1CCCCC1	4.6	i	-1.8	0.5	-7.1	·
COc1cc(/C=C2\SC(=Nc3ccc(F)cc3)N(c3ccc(F)cc3)C2=O)ccc1OCC(=O)O	4.5	i	-3.4	-0.7	0.7	0.0
COc1ccc(CN(C)CC(=O)Nc2sc3c(c2C#N)CCC3)cc1OC	15.9	i	-0.7	-1.41	1.3	54.5
O=c1c(C(c2ccc(F)cc2)c2c(O)nc3n(c2=O)CCCS3)c(O)nc2n1CCCS2	·	·	-4.8	-0.6	·	·
CCOc1ccc(N=Nc2c(=O)[nH]n3c(=O)c4c([nH]c23)CCCC4)cc1	59.6*	i	-0.4	0.59	14.3	0.0
COc1ccc(N2CCN(/C(=N\S(=O)(=O)c3ccccc3)Nc3nc(C)cc(C)n3)CC2)cc1	14.9	+	-4.9	1.74	5.6	33.3
CC(C)(C)Nc1nc(N2CCCC2)nc(N2CCCC2)n1	-23.3	i	-6.1	-1.36	-5.7	-28.6
Cc1ccc(-n2c(N)c(-c3nc4ccccc4n3C)sc2=S)cc1	-6.5	i	10.1	-0.17	-13.5	-27.3
CN(C)C(=O)COC(=O)c1ccccc1Nc1ccc(SC(F)F)cc1	32.7*	i	-0.1	-0.05	-7.2	·
COc1cc(/C=C2\CC/C(=C\c3cc(OC)c(O)c(OC)c3)C2=O)cc(OC)c1O	-28.0	i	19.0*	?	2.4	7.9
CC1CCCCN1CCNC(=O)Cn1nc(-c2ccccc2)ccc1=O (stereo not given)	4.1	+	-9.1	0.27	-8.0	·
CCCn1c(C2CC(=O)N(c3cc(OC)ccc3OC)C2)nc2ccccc21 (stereo not given)	-4.7	i	3.0	0.3	-10.7	·
c1ccc2nc(-c3nc4ccccc4[nH]3)ccc2c1	-11.0	i	-3.2	0.06	1.7	32.3
O=C(Cn1cnc2ccccc2c1=O)Nc1cccc(-c2nnc3n2CCCCC3)c1	5.4	i	-11.1	·	-4.3	33.3
Cc1ccc(CN2CCNC2=O)cc1	11.7	i	-12.6	0.95	0.5	-2.7
SMILES	Arbovirus anti	Autophagy HCS	RBBP9 inh	Ins promoter up	PKD1 inh	Insulin prom inh
O=C1C(c2ccc(F)cc2)N(C2CCCCC2)C(=O)CN1C1CCCC1 (stereo not given)	-9.4	i	-12.1	-0.53	-1.8	18.2
COc1cc(SC)ccc1C(=O)NCCOc1ccc(F)cc1	-1.2	i	-6.2	-0.89	3.1	-8.1
COc1cc(C#N)ccc1OCC(=O)Nc1cccc(S(=O)(=O)N2CCCC2)c1	1.6	i	4.0	-0.06	-0.7	·
CCCn1c(CCc2ccccc2)nnc1SCC(=O)N1CCOCC1	9.5	i	-1.6	0.23	6.4	78.1*
O=C(CSc1nnc(C2COc3ccccc3O2)o1)N1CCCCC1 (stereo not given)	8.1	i	-6.3	-0.63	-14.4	·
Cc1ccc2[nH]c3c(=O)n(CCCN4CCOCC4)cnc3c2c1	6.4	i	-5.4	-0.64	0.9	·
O=C(CCCN=C1NS(=O)(=O)c2ccccc21)OCc1cc([N+](=O)[O-])cc2c1OCOC2	6.0	+	-2.0	-0.66	1.2	·
CCOc1ccc(N=Nc2c(=O)[nH]n3c(=O)cc(C)[nH]c23)cc1	-6.1	i	31.9*	·	0.3	10.7
COc1cc(NC(=O)C2CCCO2)c(OC)cc1Cl (stereo not given)	1.7	i	-7.9	·	-6.9	-55.2
Cc1cccc(CN2C(=O)c3ccccc3Sc3ccc(C(=O)NCCN4CCOCC4)cc32)c1	-23.8	i	-3.2	0.23	-9.6	-33.3
CCOc1cc2[nH]c(=S)n(C3CC3)c(=O)c2cc1OCC	11.6	i	-8.2	0.28	-1.7	-27.3
COc1cccc(C(=O)Nc2cccc(C(=O)NC3=NN(c4c(Cl)cc(Cl)cc4Cl)C(=O)C3)c2)c1	34.4*	i	-11.2	·	-3.4	68.2
O=C(CN1C(=O)C2CCCN2C(=O)c2ccccc21)Nc1ccccc1-n1cccc1 (stereo not given)	·	i	-3.4	·	-1.9	·
N=c1c2c(-c3ccccc3)c(-c3ccccc3)n(Cc3ccco3)c2ncn1Cc1ccccc1	-42.8	+	-1.8	·	5.0	-4.3
COc1ccc(-c2ccc3c(N)c(C(=O)c4ccc(OC)c(OC)c4)sc3n2)cc1	0.8	+	-10.5	·	-3.2	-37.8
NCC12CC3CC(C1)CC(CN)(C3)C2	-10.3	i	-3.6	3.09*	0.6	·
CN1CCCC(OC(=O)c2cc(Br)ccc2Cl)C1 (stereo not given)	-3.0	i	-4.8	1.49	-1.9	·
CC1=CC(=O)c2c(O)ccc(O)c2C1=O	-4.0	i	15.8*	?	-3.9	·
O=C(CN1CCN(c2ccc([N+](=O)[O-])cc2)CC1)Nc1nccs1	6.9	i	-2.8	-0.23	1.7	76.9*
COc1ccc(C(=O)c2sc3nc(-c4ccccc4)ccc3c2N)cc1OC	-6.0	i	-5.2	·	0.9	·
Cc1cccc(C(=O)Nc2ccc(O)c3c(=O)cc(-c4ccccc4Cl)oc23)c1	-12.2	+	-9.0	-0.31	-1.2	-9.1
CCOc1ccc(S(=O)(=O)N2CCN(C(=S)NCc3ccccc3)CC2)cc1	·	·	-7.4	-0.28	·	·
CCOC(=O)N1CCN(c2ncnc3c2[nH]c2ccc(OC)cc23)CC1	-9.3	i	-2.2	-0.23	15.2	91.3*
COc1ccc(C)cc1-n1nnnc1SCc1csc(C)n1	-10.0	i	-1.6	·	3.5	·
Cn1nc(C(=O)NCc2ccco2)c2ccccc2c1=O	0.4	i	-4.4	0.14	-0.1	61.5*
COc1cccc(Oc2ccc(N/C=C/C(=O)C(C)(C)C)cc2)c1	6.4	i	-3.2	0.23	-4.6	75.0*
